From ChEMBL document CHEMBL4665843, “Automated Design of Macrocycles for Therapeutic Applications: From Small Molecules to Peptides and Proteins” (J Med Chem, 2020)

How the values were obtained:
Carboxypeptidase B2 = molecular target: T1, Carboxypeptidase B2 (Homo sapiens, UniProt Q96IY4); test: Inhibition of TAFIalpha in human plasma incubated for 15 mins by chromogenic assay; assay type: cell-free
T1 sequence (Q96IY4 whole entry): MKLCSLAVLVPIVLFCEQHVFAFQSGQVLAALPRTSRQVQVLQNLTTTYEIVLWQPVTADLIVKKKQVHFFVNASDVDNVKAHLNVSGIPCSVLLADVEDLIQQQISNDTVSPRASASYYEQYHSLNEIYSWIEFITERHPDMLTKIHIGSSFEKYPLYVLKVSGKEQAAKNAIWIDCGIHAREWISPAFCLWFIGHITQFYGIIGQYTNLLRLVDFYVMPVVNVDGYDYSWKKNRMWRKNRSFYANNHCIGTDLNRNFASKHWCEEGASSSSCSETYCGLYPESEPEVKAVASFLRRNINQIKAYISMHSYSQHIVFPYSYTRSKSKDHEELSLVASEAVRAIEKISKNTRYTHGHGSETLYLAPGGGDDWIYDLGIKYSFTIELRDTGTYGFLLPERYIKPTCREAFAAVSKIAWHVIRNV
Outline: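 Plasma TAFI activity kit: TAFIa (2.5 μg/mL) preincubated with compound (from 2.5 mM DMSO stock) in 20 mM HEPES, 150 mM NaCl, pH 7.4, 15 min at room temperature; reaction started with developer (1:2 prediluted) and followed at 420 nm for 15 min. IC50 from serial dilutions in duplicate; mean (SEM) of n = 2 within one experiment.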

[1] = molecular target: Glucagon-like peptide 1 receptor (Homo sapiens, UniProt P43220); test: Agonist activity at human GLP-1 receptor expressed in HEK293 cells assessed as induction of cAMP accumulation incubated for 30 mins by HTRF assay; assay type: functional, cell-based
Outline: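 HEK-293 cells stably expressing human receptor, grown in DMEM/10% FBS, frozen, thawed and washed in HBSS/20 mM HEPES/0.1% HSA; resuspended with 2 mM IBMX. 5000 cells/well incubated with peptide 30 min at room temperature; cAMP by HTRF kit, 1 h with reagents in lysis buffer, 665/620 nm fluorescence ratio.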

Glucagon receptor = Glucagon receptor (Homo sapiens, UniProt P47871); test: Agonist activity at human glucagon receptor expressed in HEK293 cells assessed as induction of cAMP accumulation incubated for 30 mins by HTRF assay; assay type: functional, cell-based
Glucagon receptor, sequence (P47871 whole entry): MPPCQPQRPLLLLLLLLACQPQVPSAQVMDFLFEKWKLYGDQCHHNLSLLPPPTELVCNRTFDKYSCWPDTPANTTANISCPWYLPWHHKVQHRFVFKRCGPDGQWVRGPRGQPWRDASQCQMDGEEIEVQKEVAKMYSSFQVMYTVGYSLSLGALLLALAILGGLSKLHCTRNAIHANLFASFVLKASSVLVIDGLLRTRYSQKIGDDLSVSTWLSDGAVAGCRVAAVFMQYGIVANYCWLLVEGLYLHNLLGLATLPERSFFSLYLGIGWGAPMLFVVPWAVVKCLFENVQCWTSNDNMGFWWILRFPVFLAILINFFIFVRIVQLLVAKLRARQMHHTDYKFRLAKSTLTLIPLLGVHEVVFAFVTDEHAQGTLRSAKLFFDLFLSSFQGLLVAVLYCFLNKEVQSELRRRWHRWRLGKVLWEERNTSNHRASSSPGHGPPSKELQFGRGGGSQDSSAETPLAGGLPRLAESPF

Glucagon-like peptide 1 receptor, sequence (P43220 whole entry): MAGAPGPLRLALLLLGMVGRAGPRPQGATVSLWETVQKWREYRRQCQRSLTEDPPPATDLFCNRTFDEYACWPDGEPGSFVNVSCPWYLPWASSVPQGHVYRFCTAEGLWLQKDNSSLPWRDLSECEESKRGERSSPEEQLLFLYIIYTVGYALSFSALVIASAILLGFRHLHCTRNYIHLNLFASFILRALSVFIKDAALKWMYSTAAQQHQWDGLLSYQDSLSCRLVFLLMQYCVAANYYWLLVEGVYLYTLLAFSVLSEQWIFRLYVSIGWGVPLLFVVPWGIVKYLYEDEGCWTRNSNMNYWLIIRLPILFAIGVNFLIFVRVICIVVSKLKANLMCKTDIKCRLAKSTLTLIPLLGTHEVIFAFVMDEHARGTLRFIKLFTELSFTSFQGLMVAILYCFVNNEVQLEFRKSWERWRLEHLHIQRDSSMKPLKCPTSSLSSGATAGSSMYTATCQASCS

Row | SMILES | IC50 (Carboxypeptidase B2) [nM] | EC50 [1] [nM] | EC50 (Glucagon receptor) [nM]
1 | CC(C)[C@@H]1NC(=O)[C@H](NC(=O)N[C@@H](CCCCN)C(=O)O)Cc2ccc(cc2)NC(=O)c2coc1n2 | 52 | – | –
2 | CC(C)[C@@H]1NC(=O)[C@H](NC(=O)N[C@@H](CCCCN)C(=O)O)CCCCNC(=O)c2coc1n2 | 42 | – | –
3 | CC(C)[C@@H]1NC(=O)[C@H](NC(=O)N[C@@H](CCCCN)C(=O)O)CCCCNC(=O)c2csc1n2 | 10 | – | –
4 | CC[C@H](C)[C@H](NC(=O)[C@H](Cc1ccccc1)NC(=O)[C@H](CC(=O)O)NC(=O)[C@H](CCC(N)=O)NC(=O)[C@H](C)NC(=O)[C@H](CCCNC(=N)N)NC(=O)[C@H](CCCNC(=N)N)NC(=O)[C@H](CO)NC(=O)[C@H](CC(=O)O)NC(=O)[C@]1(C)CCC/C=C\CCC[C@](C)(NC(=O)[C@H](CC(=O)O)NC(=O)[C@H](CO)NC(=O)[C@@H](NC(=O)[C@H](Cc2ccccc2)NC(=O)[C@@H](NC(=O)CNC(=O)[C@H](CCC(N)=O)NC(=O)[C@H](CO)NC(=O)[C@@H](N)Cc2cnc[nH]2)[C@@H](C)O)[C@@H](C)O)C(=O)N[C@@H](CO)C(=O)N[C@@H](CCCCN)C(=O)N[C@@H](CCC(N)=O)C(=O)N1)C(=O)N[C@@H](CCC(=O)O)C(=O)N[C@@H](Cc1c[nH]c2ccccc12)C(=O)N[C@@H](CC(C)C)C(=O)N[C@@H](CCCCN)C(=O)N[C@@H](CC(N)=O)C(=O)NCC(=O)NCC(=O)N1CCC[C@H]1C(=O)N[C@@H](CO)C(=O)N[C@@H](CO)C(=O)NCC(=O)N[C@@H](C)C(=O)N1CCC[C@H]1C(=O)N1CCC[C@H]1C(=O)N1CCC[C@H]1C(=O)N[C@@H](CO)C(N)=O | – | 0.0074 | 0.0023
5 | CC[C@H](C)[C@@H]1NC(=O)[C@H](Cc2ccccc2)NC(=O)[C@@H](NC(=O)[C@H](CCC(N)=O)NC(=O)[C@H](C)NC(=O)[C@H](CCCNC(=N)N)NC(=O)[C@H](CCCNC(=N)N)NC(=O)[C@H](CO)NC(=O)[C@H](CC(=O)O)NC(=O)[C@H](CCSC)NC(=O)[C@H](CCC(N)=O)NC(=O)[C@H](CCCCN)NC(=O)[C@H](CO)NC(=O)[C@H](CC(C)C)NC(=O)[C@H](CC(=O)O)NC(=O)[C@H](CO)NC(=O)[C@@H](NC(=O)[C@H](Cc2ccccc2)NC(=O)[C@@H](NC(=O)CNC(=O)[C@H](CCC(N)=O)NC(=O)[C@H](CO)NC(=O)[C@@H](N)Cc2cnc[nH]2)[C@@H](C)O)[C@@H](C)O)CSCc2cc3cc(c2)CSC[C@@H](C(=O)N2CCC[C@H]2C(=O)N2CCC[C@H]2C(=O)N2CCC[C@H]2C(=O)N[C@@H](CO)C(N)=O)NC(=O)CNC(=O)[C@H](CO)NC(=O)[C@@H](CO)NC(=O)[C@@H]2CCCN2C(=O)CNC(=O)CNC(=O)[C@H](CSC3)NC(=O)[C@H](CCCCN)NC(=O)[C@H](CC(C)C)NC(=O)[C@H](Cc2c[nH]c3ccccc23)NC(=O)[C@H](CCC(=O)O)NC1=O | – | 0.194 | 0.578
